Assay results: paper PMC11529803 (Medicinal chemistry research : an international journal for …, 2024)
Where a name gives a salt, the structure may show the parent alone.

Key:
[1] = In vivo metabolism and pharmacokinetics of LH708; parameters: species or system Slc3a1 KO male mice
[2] = test system: Slc3a1-knockout mouse model of cystinuria; details: after oral gavage; cited from earlier work
[3] = cited from earlier work
[4] = L-cystine crystallization inhibition assay; details: for EC50 relative to parent LH708: metabolites of LH708
Summary of the method: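 Supersaturated L-cystine solution was held with test compound over a concentration range for 72 h at 20 °C, then centrifuged at 14,000 rpm for 10 min at room temperature. Supernatant was diluted 10-fold in water and run in triplicate: potassium cyanide in PBS pH 7.4, 25 min shaking, then sodium nitroprusside, with absorbance read at 530 nm. Cystine was read off a standard curve; EC50 came from nonlinear regression.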

[5] = Crystal growth inhibition by in situ atomic force microscopy; details: in situ AFM on {0001} growth hillocks
Summary of the method: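 Real-time in situ AFM in a fluid cell on hexagonal L-cystine crystals grown from aqueous supersaturated solution (pH 6.3), filtered and air-dried. Surface regenerated for 20 min by flowing supersaturated 2 mM cystine at 20 mL/h. Velocities of {1010} steps on the {0001} basal plane were measured without inhibitor (Vo), then with test compound at 15, 30 and 45 µM under identical conditions.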

SMILES: CN1CCN(C(=O)[C@@H](N)CSSC[C@H](N)C(=O)N2CCN(C)CC2)CC1 [Compound 2, L-cystine bis(N′-methylpiperazide)]
- plasma half-life ([1]; after LH708 single dose 150 μmol/kg): ~ 10 min
- main metabolic pathway ([1]; single iv or oral dose of LH708, plasma and urine): disulfide exchange
- prevention of L-cystine stone formation [2]: active
- chemical and metabolic stability compared with L-CDME (1) [3]: chemically and metabolically more stable

SMILES: N[C@@H](CSSC[C@H](N)C(=O)N1CCNCC1)C(=O)N1CCNCC1 [Compound 3a, L-Cystine bis(piperazide) tetrahydrochloride]
- EC50 relative to parent LH708 [4]: ≤ 2 fold
- L-cystine crystal growth inhibition (step roughening and decrease of {1010} step velocity) [5]: less effective than the other two compounds

SMILES: Cl.Cl.Cl.Cl.N[C@@H](CSSC[C@H](N)C(=O)N1CCN(c2ccccc2)CC1)C(=O)N1CCN(c2ccccc2)CC1 [Compound 3e, L-Cystine bis(N′-phenylpiperazide) tetrahydrochloride]
- decrease in L-cystine crystallization inhibition activity ([4]; relative to LH708 (N4-methyl)): > 10 fold

SMILES: Cl.Cl.Cl.Cl.N[C@@H](CSSC[C@H](N)C(=O)N1CCCC12CCNCC2)C(=O)N1CCCC12CCNCC2 [Compound 3j, L-Cystine bis(1,8-diazaspiro[4.5]decan-1-yl) tetrahydrochloride]
- reduction in L-cystine crystallization inhibition ([4]; relative to structure isomer 3i): ~5 fold

SMILES: Cl.Cl.N[C@@H](CSSC[C@H](N)C(=O)NCCN1CCCC1=O)C(=O)NCCN1CCCC1=O [Compound 4e, L-Cystine bis(N′-pyrrolidin-2-one ethyleneamide) dihydrochloride]
- L-cystine crystallization inhibition activity (in words) [4]: lost almost all of its crystallization inhibition activity

SMILES: CN1CCN(C(=O)[C@@H](N)CSSC[C@H](N)C(=O)O)CC1.Cl.Cl.Cl [Compound 25, S-(((R)-2-Amino-3-(4-methylpiperazin-1-yl)-3-oxopropyl)thio)-L-cysteine trihydrochloride]
- EC50 relative to parent LH708 [4]: ≤ 2 fold
